This is an account of results in PubChem BioAssay AID623971 (Broad Institute, 2012).

Where “and” joins values, the source holds several entries; their conditions need not be identical. Equal entries are not always repeated. Calls of active or inactive are those of the source.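 The calls were made as follows: active = compounds lowering yeast growth whose fitted half-maximal concentration is at most twice the top tested dose; inconclusive = flat curve with moderate growth inhibition, or a poor curve fit; inactive = the rest.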

Test system in the first assay: not listed separately
In words: S. cerevisiae growth inhibition in glucose medium, dose response, OD600, powder samples, set 3 (AID 623971). The following applies: S. cerevisiae growth in glucose, OD600, 48 h; at 3 µM (top of the series). A digest of the protocol: (§1)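 Material: S. cerevisiae yeast; buffer or medium: CSM growth medium supplemented with glucose; doses: test compounds transferred into wells by pin tool; incubation: 48 h at 30 °C without shaking; measured by: OD600 absorbance; controls: amphotericin B 10 µM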
As for `CCOC(=O)N1C(=O)C2(CCCCC2)N(c2ccc(F)cc2)C1=S`, the activity change, negative = growth inhibition is -4.53% (inactive).
In the case of `CCOC(=O)N1C(=O)C2(CCCCC2)N(c2ccc(C)cc2)C1=S`, the activity change, negative = growth inhibition was -5.09% (inactive) and -19.8% (inactive).
Still for that read-out and setting: under `C/C=C/[C@@H]1[C@H]2C[C@@H](C)CC[C@@H]2C(C)=C[C@H]1C(=O)c1c(O)c(-c2ccc(O)cc2)c[nH]c1=O` stands -5.04% (inactive); under `CCOC(=O)N1C(=O)C2(CCCCC2)N(c2ccc(Cl)cc2)C1=S`, -15.5% (inactive).
On the same count and under the same terms, in the case of `CCOC(=O)N1C(=O)C2(CCCCC2)N(c2ccccc2)C1=S` it was -11.6% (inactive); in that of `CCOC(=O)N1C(=O)C2(CCCCC2)N(c2ccc(C#N)cc2)C1=S`, -21.5% (inactive).
On the same count and under the same terms, under `CCOC(=O)N1C(=O)C2(CCCCC2)N(c2cccc(C)c2)C1=S` stands -4.85% (inactive).

The next assay deals with S. cerevisiae growth in glucose, OD600, 48 h. The assay is described as above.
Conditions: not given
A digest of the protocol:
as §1
What is called AC50 is the midpoint of the concentration-response curve, whichever way the signal moves. As to `CC1/C=C/C=C\C=C\C=C\C=C\C=C\C=C\C(O[C@H]2OC(C)C(O)C(N)C2O)CC2OC(O)(CC(O)CC(O)C(O)CCC(O)CC(O)CC(=O)OC(C)C(C)C1O)CC(O)C2C(=O)O` (stereo partly drawn), the AC50 is 0.384 µM.
